# DSG3 Ab inh: blocks pemphigus antibody binding to human desmoglein-3. P32926. DSG3-coupled beads, scFv-anti-DSG3-GFP binding, flow cytometry; stronger effect = lower value. binding (percent of control), % at 10 µM. 310,000 compounds, 0.48% hits;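 active = binding more than 3 SD below its plate's average and above zero; inconclusive = below that plate limit but binding exactly zero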
# Granule exo inh: lytic granule exocytosis inhibition; TALL-104 LAMP-1 surface exposure, flow cytometry; cells stimulated with thapsigargin and PMA; inhibition, % at 10 µM; 360,000 compounds, 0.66% hits;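 active = inhibition above about 55%, limit read from the data; inconclusive = no clear call, values can overlap the other calls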
# H9c2 protect: protects H9c2 cardiomyocytes from peroxide injury. H2O2 injury protection, ATPLite, 2 h. protection from H2O2 cell death, % at 20 µM. 360,000 compounds, 0.63% hits;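 active = compounds giving at least 50% protection of heart cells from peroxide-induced death in the single-dose screen, raw or plate-pattern-corrected value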;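 also: 0% = DMSO wells with peroxide and 100% = DMSO wells without peroxide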
# HNF4A DNA FP: change in binding of human HNF4 alpha to DNA | HNF4a-FITC DNA binding, fluorescence polarization, 1 h | activity change, % at 10 µM | 360,000 compounds, 0.3% hits | AID 1224865; in the data active = activity change above about 30%, passing the limit was not always enough
# Target sequence (P41235 whole entry, looked up): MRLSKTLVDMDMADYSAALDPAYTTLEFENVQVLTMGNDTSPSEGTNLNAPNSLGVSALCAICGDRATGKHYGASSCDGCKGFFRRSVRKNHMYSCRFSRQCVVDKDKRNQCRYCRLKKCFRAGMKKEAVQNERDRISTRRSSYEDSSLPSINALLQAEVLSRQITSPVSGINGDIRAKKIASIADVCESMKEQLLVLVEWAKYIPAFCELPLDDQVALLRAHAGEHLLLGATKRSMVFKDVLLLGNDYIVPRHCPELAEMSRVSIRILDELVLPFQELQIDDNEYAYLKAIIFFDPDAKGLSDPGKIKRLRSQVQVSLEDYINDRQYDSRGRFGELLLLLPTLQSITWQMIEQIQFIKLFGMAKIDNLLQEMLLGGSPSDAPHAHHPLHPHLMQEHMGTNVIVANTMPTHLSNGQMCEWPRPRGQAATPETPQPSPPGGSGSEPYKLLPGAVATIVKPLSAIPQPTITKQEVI
# SENP1 FRET inh: blocks the human SENP1 SUMO protease catalytic domain. 360,000 compounds, 0.21% hits. inhibition, % at 10 µM. recombinant SENP1 catalytic domain, CyPet-SUMO1-YPet FRET cleavage. Q9P0U3;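 active = inhibition at least 30% at 10 µM, raw YFP signal under a set limit, fluorescence ratio 0.5 to 1.5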;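 also: 0% = enzyme with DMSO and 100% = no enzyme wells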
#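 system = hSENP1 catalytic domain, recombinant | reagent = SFCypet-SUMO1-SFYpet substrate at 25 nM | doses = one dose per compound, 10 µM, 0.5% DMSO | incubation = enzyme reaction for 50 min at room temperature, dark | measured by = FRET, CFP and YFP emission | controls = no-enzyme low, enzyme-DMSO high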
# Myeloid diff MLP: promotes myeloid progenitor differentiation. calls only at 10 µM. 360,000 compounds, 1% hits. ER-HoxA9 myeloid progenitors, lysozyme-GFP differentiation, flow cytometry;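 active = normalized GFP-positive differentiation at or above the plate's own cutoff, the solvent-only control mean plus 3 SD; inconclusive = no clear call, values can overlap the other calls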;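 also: cells exposed to compound for four days before flow analysis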
# Exocytosis CP01: blocks lytic granule exocytosis. 1,500 compounds, 11% hits. TALL-104 cells, LAMP-1 externalization, flow cytometry; stimulated with PMA plus thapsigargin. inhibition, % at 10 µM. shares compounds with Granule exo inh; in the data active = inhibition above about 60%;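 also: 0% = stimulated vehicle wells and 100% = unstimulated wells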
# * hit, by the source's call; i = inactive; ? = inconclusive; · = not tested or not shown. Shown are actives, neighbours in structure and some others; about 3% of the full set was active somewhere.
SMILES,DSG3 Ab inh,Granule exo inh,H9c2 protect,HNF4A DNA FP,SENP1 FRET inh,Myeloid diff MLP,Exocytosis CP01
CCc1cc2ccc(C)cc2nc1SCC(=O)NC1CCCC1,122.9,82.0*,-1.3,0.4,-0.2,i,-12.0
CCOC(=O)c1c(CN2CCN(CCO)CC2)n(-c2ccccc2)c2cc(Br)c(O)cc12,107.9,78.9*,-3.1,1.8,0.3,i,-0.7
CCCCCCN=C(C)c1ccccc1O,103.6,-0.7,2.1,7.4,1.5,i,·
Cc1ccc(Nc2nc(NCCO)c3ccccc3n2)cc1C,102.5,58.3*,-17.9,-0.1,-0.3,i,-2.1
Cc1ccc(OCCSc2nc3ccccc3n2CC(=O)O)c(C(C)C)c1,99.2,-4.4,1.5,-2.5,-0.5,i,·
CCn1c(=O)c2c3c(sc2n2c(SCc4ccc(F)cc4)nnc12)CCCC3,92.0,56.3*,19.5,1.1,0.9,i,-2.3
COc1cccc(-c2cnc3c(NC=O)cc(-c4cc(C)c(O)c(C)c4)cn23)c1,·,62.9*,66.6*,6.9,-16.0,?,14.4
COc1ccc(C(CCNCc2ccc(N(C)C)cc2)C(C)C)cc1 (centres undefined),121.6,69.2*,-27.0,4.2,1.5,i,-12.8
O=C(NCCCCCCNC(=O)c1cncc(O)c1)c1cncc(O)c1,95.2,3.8,2.7,0.6,1.6,i,·
CC(C)Cc1ccc(C(C)CC2=CCC(CN(C)C)C2=O)cc1 (centres undefined),94.4,66.1*,-18.9,-0.1,-1.0,?,-4.2
CC(C)CC1C(=O)N(Cc2cn(Cc3ccco3)nn2)CCS(=O)(=O)N1Cc1ccc(-c2ccc(Cl)cc2)cc1 (centres undefined),103.0,14.6,-17.2,5.0,-6.0,i,·
CCOc1ccc(S(=O)(=O)N2CCN(Cc3ccc4c(c3)OCO4)CC2)cc1C,85.4,65.3*,-7.5,0.9,-1.8,i,-13.9
CN1C(=O)NC(c2ccccc2[N+](=O)[O-])C2=C1CC(C)(C)CC2=O (centres undefined),95.2,6.6,5.3,2.6,-0.3,i,·
Cc1ccc2oc(-c3cccc(N)c3)nc2c1,103.3,1.2,-20.8,-4.1,0.6,i,·
CCOC(=O)C1=CCN(S(=O)(=O)c2ccccc2C)C1c1cccc(C)c1 (centres undefined),·,-1.3,-0.8,-3.1,-0.9,i,·
Cc1cc(C)cc(C(=O)NCC(=O)OCC(=O)N2CCCC2)c1,105.5,-4.1,0.5,1.0,-0.7,i,·
CC(C)(C)NC(=O)CN1C(=O)NC(c2ccccc2)(c2ccccc2)C1=O,107.8,84.7*,4.0,-2.2,0.3,i,-4.5
Cc1cccc(C(=O)NCC(=O)N(C)Cc2nc3ccccc3c(=O)[nH]2)c1,100.3,-2.5,36.2,2.7,-2.9,i,·
O=C(Nc1ccc(Cl)c(S(=O)(=O)N2CCOCC2)c1)C1CCCC1,94.6,2.9,-6.9,-0.1,1.0,i,·
O=C(Nc1cccc(-c2csc(Nc3cccc(C(F)(F)F)c3)n2)c1)c1ccccc1,103.7,75.4*,-12.7,0.3,-3.4,i,-8.1
CCCc1cc(CN2CCOCC2)c(O)c(CN2CCOCC2)c1O,·,78.7*,-5.6,1.0,2.1,i,28.5
COC(=O)[C@]12CCCCC=C1N(Cc1cccc3ccccc13)C(=O)[C@H](CC(=O)NCc1ccc(OC)c(OC)c1)C2,·,70.1*,·,-0.5,2.1,i,97.0*
O=C(NCc1ccccc1Cl)c1ccncc1,99.1,65.6*,-3.4,-0.7,0.2,i,-4.1
COCCCNC(=O)CN1C(=O)COc2ccc(S(=O)(=O)N3CCOCC3)cc21,110.7,-1.7,3.5,-3.3,3.4,i,·
Cc1ccc([C@H]2C[C@H](O)[C@@H](n3cc(C4CC4)nn3)CN2Cc2cccs2)cc1,·,7.9,0.6,3.3,-0.2,i,·
SMILES,DSG3 Ab inh,Granule exo inh,H9c2 protect,HNF4A DNA FP,SENP1 FRET inh,Myeloid diff MLP,Exocytosis CP01
COc1cccc(OC)c1C(=O)Oc1ccc2c(c1)O/C(=C\c1ccncc1)C2=O,97.6,60.0*,23.3,-1.1,4.6,i,12.1
CCc1ccccc1N(C)S(=O)(=O)c1ccc(-c2cc(C)no2)s1,104.0,68.4*,-9.4,-10.7,-1.3,?,-9.7
c1ccc(CCNc2ccnc3cc4ccccc4cc23)cc1,124.9,55.6*,-36.3,-4.9,-39.9,·,91.7*
N#Cc1cccc(N=c2ssnc2Cl)c1,105.8,·,·,·,·,·,·
COc1cccc(-c2cnc3c(NC=O)cc(-c4ccccc4)cn23)c1,·,96.6*,5.9,4.7,-11.2,?,70.3*
Cc1noc(C)c1S(=O)(=O)N(CC(=O)NC1CCC(C)CC1)c1ccc(C(C)C)cc1 (centres undefined),103.5,72.4*,-7.5,1.9,0.5,i,-4.1
Cc1ccnc(N2CCC(C(=O)NCc3ccc4c(c3)OCO4)CC2)n1,92.9,-0.3,2.2,4.7,-0.5,i,·
COc1ccccc1OCCCCn1ncc2ccc(OC)c(OC)c2c1=O,98.6,77.6*,7.6,0.8,-0.5,i,-12.0
COc1ccccc1NC(=O)CSc1ccc2nnc(-c3ccncc3)n2n1,110.0,-2.7,18.1,-1.2,-0.4,i,·
O=C(COC(=O)CCc1nc2ccccc2c(=O)[nH]1)NC(=O)NC1CCCC1,100.8,-11.4,33.7,1.6,-8.3,i,·
COc1ccccc1N(C(=O)c1snc(C(N)=O)c1N)C(C(=O)NCc1ccccc1)c1ccc(C)o1 (centres undefined),107.4,73.1*,1.0,0.9,-33.2,i,-5.7
COc1ccccc1N1CCN(C(=O)c2ccc(Cn3c(=O)[nH]c4ccsc4c3=O)cc2)CC1,96.6,-2.1,0.6,-6.6,-0.1,i,·
COc1cc(/C=C(\C#N)C(=O)N2CCOCC2)ccc1OCc1ccccc1,98.4,-1.9,7.9,-0.9,2.8,i,·
Cc1ccc(C)c(NC(=O)c2nc(-c3ccccc3)n(-c3ccccc3)n2)c1,102.0,68.5*,-22.8,0.0,2.3,i,4.0
Cc1cccc2sc(NC(=O)c3ccc(OCC4CCCO4)cc3)nc12 (centres undefined),102.3,-0.1,-2.3,-0.8,-0.9,i,·
CN(/C=C/C(=C/C=[N+](C)c1ccccc1)OCCCS(=O)(=O)[O-])c1ccccc1,119.3,2.4,-14.9,112.4,-33.9,i,·
Cc1ccc(NC(=O)c2oc3ccc(S(=O)(=O)N4CCOCC4)cc3c2C)c(C)c1,100.2,4.5,2.8,0.0,2.2,i,·
